Laboratory results: ChEMBL document CHEMBL4765234 (J Med Chem, 2016)
Each block holds one compound with its values, some of them ahead of it.

Tests used:
[1] = Drug metabolism in dog hepatocytes assessed as oxidation by LC-MS/MS analysis; format: ADME, cell-based, Canis lupus familiaris, Hepatocyte
[2] = Drug metabolism in mouse hepatocytes assessed as oxidation by LC-MS/MS analysis; format: ADME, cell-based, Hepatocyte
[3] = Drug metabolism in dog urine assessed as N-dealkylation by LC-MS/MS analysis; format: ADME, tissue-based, Canis lupus familiaris
[4] = Drug distribution in C57BL/6 mouse colon at 3 microg/kg, iv administered as single dose observed at 20 to 40 mins by LC-MS/MS analysis; format: ADME, organism-based; details: in vivo, 0.003 mg/kg, time 20-40 min, dose 3 µg/kg
In short: (§1)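 Tracer microdose study in fed male C57BL/6 mice: single 3 μg/kg IV dose in 25% HP-BCD. Mice were killed by cervical dislocation, and spleen, ascending colon, skeletal muscle and plasma were sampled at 20 and 40 min.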

[5] = Drug distribution in C57BL/6 mouse spleen at 3 microg/kg, iv administered as single dose observed at 20 to 40 mins by LC-MS/MS analysis; format: ADME, organism-based; details: in vivo, 0.003 mg/kg, time 20-40 min, dose 3 µg/kg; in short: as §1
[6] = Tmax in dog at 5 mg/kg, po or 1 mg/kg, iv by LC/MS/MS analysis; format: ADME, organism-based, Canis lupus familiaris; details: in vivo
In short: (§2)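 Mice, rats and beagle dogs dosed; blood drawn at set times into EDTA, processed to plasma and assayed by LC/MS/MS. Parameters (clearance, Vdss, terminal half-life, Cmax, Tmax, oral bioavailability) derived by noncompartmental analysis.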

[7] = Drug metabolism in dog plasma assessed as O-dealkylation metabolite formation by LC-MS/MS analysis; format: ADME, cell-free, Canis lupus familiaris
[8] = Tmax in mouse at 10 mg/kg, po or 1 mg/kg, iv by LC/MS/MS analysis; format: ADME, organism-based; details: in vivo; in short: as §2
[9] = Clearance in mouse plasma at 10 mg/kg, po or 1 mg/kg, iv by LC/MS/MS analysis; format: ADME, organism-based
In short: (§3)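 Dosing was oral and intravenous in mice, rats or beagle dogs. Blood was drawn at set time points into EDTA and processed to plasma. Plasma was assayed by LC/MS/MS. Clearance, Cmax and terminal half-life were derived by noncompartmental analysis.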

[10] = Volume of distribution at steady state in dog at 5 mg/kg, po or 1 mg/kg, iv by LC/MS/MS analysis; format: ADME, organism-based, Canis lupus familiaris; details: in vivo, read-out: Vdss; in short: as §2
[11] = AUC in hyperglycemic Balb/c mouse plasma at greater than 0.58 mg/kg measured upto 60 mins; format: ADME, organism-based; design: dose 0.58 mg/kg, time <=60
[12] = Half-life in dog at 5 mg/kg, po or 1 mg/kg, iv by LC/MS/MS analysis; format: ADME, organism-based, Canis lupus familiaris; details: in vivo; in short: as §2
[13] = Tmax in rat at 10 mg/kg, po or 3 mg/kg, iv by LC/MS/MS analysis; format: ADME, organism-based; details: in vivo; in short: as §2
[14] = Elimination half-life in rat plasma at 10 mg/kg, po or 3 mg/kg, iv by LC/MS/MS analysis; details: read-out: beta t1/2 (converted)
[15] = Cmax in mouse plasma at 10 mg/kg, po or 1 mg/kg, iv by LC/MS/MS analysis; format: ADME, organism-based; design: dose 10 mg/kg; in short: as §3
[16] = Drug metabolism in rat hepatocytes assessed as demethylation by LC-MS/MS analysis; format: ADME, cell-based, Hepatocyte
[17] = Drug metabolism in dog plasma assessed as conjugation with glucuronide metabolite formation by LC-MS/MS analysis; format: ADME, cell-free, Canis lupus familiaris
[18] = Tmax in type 2 diabetic mellitus human at 270 mg, po administered as single dose; format: ADME, organism-based; details: in vivo
In short: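 Single oral dose given to type 2 diabetic subjects; plasma drug levels followed over time. Cmax, Tmax, terminal half-life, AUC(0−∞), CL/F and Vz/F obtained by noncompartmental analysis and reported as geometric means with CV%.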

[19] = Cmax in type 2 diabetic mellitus human at 1080 mg, po administered as single dose; format: ADME, organism-based; design: route oral, dose 1080 mg; details: in vivo
In short: (§4)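 Type 2 diabetic subjects each received a single oral dose. Plasma drug levels were followed over time. Parameters were derived by noncompartmental analysis and reported as geometric means with CV%. CL/F is apparent total clearance and Vz/F is apparent terminal-phase volume.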

[20] = Drug metabolism in mouse hepatocytes assessed as demethylation by LC-MS/MS analysis; format: ADME, cell-based, Hepatocyte
[21] = Apparent clearance in type 2 diabetic mellitus human at 540 mg, po administered as single dose; format: ADME, organism-based; details: in vivo; in short: as §4
[22] = Apparent clearance in type 2 diabetic mellitus human at 270 mg, po administered as single dose; format: ADME, organism-based; details: in vivo; in short: as §4

Structure (SMILES): CC#C[C@@H](CC(=O)O)c1ccc(OCc2ccc(CN3CCC4(CCc5ccccc54)CC3)s2)cc1
Drug metabolism [1]: Metabolite_Detected
Drug metabolism [2]: Metabolite_Detected
Drug metabolism [3]: Metabolite_Detected

Structure (SMILES): CC#C[C@@H](CC(=O)O)c1ccc(OCc2ccc(CN3CCC4(C=Cc5ccccc54)CC3)s2)cc1
Drug uptake [4]: Active
Drug uptake [5]: Active

Structure (SMILES): CC#C[C@@H](CC(=O)O)c1ccc(OCc2ccc(CN3CCC4(C=Cc5ccccc54)CC3)cc2)cc1 [LY2881835]
Tmax [6]: 3 h
Drug metabolism [7]: Metabolite_Detected
Tmax [8]: 0.5 h
clearance [9]: 20.4 mL/min/kg
Vd [10]: 0.8 L/kg
AUC at 1 h [11]: 218 ng·h/mL
half-life [12]: 5.05 h
Tmax [13]: 0.25 h
half-life [14]: 2 h
Cmax [15]: 1100 ng/mL

Drug metabolism [16]: Metabolite_Detected
Drug metabolism [17]: Metabolite_Detected
Tmax [18]: 2.75 h
Cmax [19]: 7950 ng/mL
Drug metabolism [20]: Metabolite_Detected
CL/F [21]: 217 mL/min
CL/F [22]: 232 mL/min
Structure (SMILES): CC#C[C@@H](CC(=O)O)c1ccc(OCc2ccc(CN3CCCc4cccc(OC)c43)s2)cc1
